Activity calls are given as the source filed them. The calls are words filed in the database; no cut-off is given here.

Data set [1] has as its target Epidermal growth factor receptor (Homo sapiens, UniProt P00533). The data set is described as follows: Inhibition of EGFR (unknown origin) assessed as [33P] incorporation in substrate by TopCount microplate scintillation counting analysis.
Data set [2] addresses T1, Kinetochore protein NDC80 homolog (Homo sapiens) (UniProt O14777).
T1 sequence (whole entry): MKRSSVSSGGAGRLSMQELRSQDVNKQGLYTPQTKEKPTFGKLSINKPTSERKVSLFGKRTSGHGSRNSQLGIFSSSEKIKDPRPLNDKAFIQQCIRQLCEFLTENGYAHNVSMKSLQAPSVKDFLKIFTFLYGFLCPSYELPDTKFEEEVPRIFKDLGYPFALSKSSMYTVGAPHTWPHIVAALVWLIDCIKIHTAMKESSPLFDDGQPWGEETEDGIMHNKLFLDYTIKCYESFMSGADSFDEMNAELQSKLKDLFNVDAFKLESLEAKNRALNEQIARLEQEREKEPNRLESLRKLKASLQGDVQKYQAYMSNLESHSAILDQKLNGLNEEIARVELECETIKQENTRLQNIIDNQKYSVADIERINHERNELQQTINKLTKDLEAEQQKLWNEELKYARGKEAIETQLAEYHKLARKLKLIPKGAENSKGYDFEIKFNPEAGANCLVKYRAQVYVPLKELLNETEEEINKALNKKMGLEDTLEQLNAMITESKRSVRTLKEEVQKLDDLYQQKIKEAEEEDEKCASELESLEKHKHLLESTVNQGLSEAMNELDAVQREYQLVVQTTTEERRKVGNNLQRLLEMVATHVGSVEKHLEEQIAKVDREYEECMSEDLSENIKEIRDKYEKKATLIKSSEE
As to the kind of experiment: Inhibition of Hec1/Nek2 interaction in human MDA-MB-468 cells assessed as induction of Nek2 degradation at 100 nM by western blot analysis. It counts as cell-based. Put shortly:
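MDA-MB-468 cells treated with compound at 100 nM, with or without MG132 at 500 nM. Lysates made in SDS sample buffer, run on SDS-PAGE and blotted to PVDF. Primary antibodies applied in 3% BSA-TBST, with HRP secondaries and enhanced chemiluminescence detection for Hec1 and Nek2.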

Data set [3] has as its system MDA-MB-468. As to the kind of experiment: Induction of mitotic abnormalities in human MDA-MB-468 cells assessed as proportion of cells displaying chromosomal misalignment at 1000 nM after 48 hrs by immunofluorescent staining based microscopy (reference value: 21.4%). Type of data set: functional.
Data set [4] has as its target Receptor-type tyrosine-protein kinase FLT3 (Homo sapiens, UniProt P36888). As to the kind of experiment: Inhibition of FLT3 (unknown origin) assessed as [33P] incorporation in substrate by TopCount microplate scintillation counting analysis.
The subject of the next data set is HeLa. As to the kind of experiment: Induction of apoptosis in human HeLa cells assessed as reduction in XIAP protein expression at 1 uM after 24 to 48 hrs by western blot analysis. Type of data set: functional, cell-based. Put shortly: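 HeLa cells given 1.0 μM compound, DMSO, or paclitaxel 100 nM for 24 and 48 h. Lysates made in SDS sample buffer, run on SDS-PAGE and transferred to PVDF. Blots probed for cleaved caspase-3, cleaved PARP, Bcl-2, Mcl-1 and XIAP, with actin as loading control, and detected by HRP-linked ECL.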

In the next data set the target is Aurora kinase B (Homo sapiens, UniProt Q96GD4). The data set is described as follows: Inhibition of aurora B (unknown origin) assessed as [33P] incorporation in substrate by TopCount microplate scintillation counting analysis.
The target in data set [5] is Hepatocyte growth factor receptor (Homo sapiens, UniProt P08581). The data set is described as follows: Inhibition of MET (unknown origin) assessed as [33P] incorporation in substrate by TopCount microplate scintillation counting analysis.
Data set [6] is described as follows: Volume of distribution in Sprague-Dawley rat at 2 mg/kg, iv compound formulated with 5% DMSO, 10% cremophor and 85% water by LC-MS/MS analysis. It counts as ADME, organism-based. The arrangement: dose 2 mg/kg, route intravenous. Conditions: in vivo. In outline:
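Male Sprague–Dawley rats, n = 3. Blood drawn by preimplanted catheter over 24 h; plasma separated at 4 °C and deproteinated with acetonitrile. Drug measured by LC–MS/MS; parameters obtained by noncompartmental analysis.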

The test system of the next data set is K562. The data set is described as follows: Growth inhibition of human K562 cells. Type of data set: functional.
The target in data set [7] is Serine/threonine-protein kinase B-raf (Homo sapiens, UniProt P15056, V600E). As to the kind of experiment: Inhibition of B-Raf V600E mutant (unknown origin) assessed as [33P] incorporation in substrate by TopCount microplate scintillation counting analysis.
Data set [8] can be described thus: Clearance in Sprague-Dawley rat at 2 mg/kg, iv compound formulated with 5% DMSO, 10% cremophor and 85% water by LC-MS/MS analysis. The arrangement: dose 2 mg/kg, route intravenous. Conditions: in vivo. It counts as ADME, organism-based.
Data set [9] in a line: Growth inhibition of HUVEC. Conditions: human. Type of data set: cell-based.
A short description of data set [10]: Growth inhibition of human Hep3B cells. Type of data set: functional, Hep 3B2.
The next data set concerns Mus musculus. The data set is described as follows: Toxicity in BALB/c nu/nu mouse xenografted with human MDA-MB-231 cells assessed as body weight loss at 20 mg/kg, iv qd for 28 days. Type of data set: organism-based. The arrangement: dose 20 mg/kg, route intravenous. As to conditions: in vivo, 672 h. Put shortly:
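Female BALB/c nu/nu mice, 5–8 weeks old, implanted subcutaneously in the right flank with 1 × 10⁷ MDA-MB-231 cells in matrigel. Treatment began at about 100 mm³ tumor volume; 5 mice per group. Dosing for 28 days: IV 20 mg/kg once daily or PO 150 mg/kg twice daily, in 5% DMSO/10% Cremophor in H₂O; vehicle controls included. Body weight and tumor size (caliper) recorded every 2 days.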
For orientation: A xenograft is tissue or cells of one species grown in another, often human tumour cells in immunodeficient mice.

The subject of data set [11] is MDA-MB-468. The data set is described as follows: Induction of mitotic abnormalities in human MDA-MB-468 cells assessed as proportion of cells displaying multipolar spindles at 1000 nM after 48 hrs by immunofluorescent staining based microscopy (reference value: […]). Type of data set: functional.
A further data set deals with U-937. The data set is described as follows: Growth inhibition of human U937 cells. It counts as functional.
Data set [12] concerns the target Serine/threonine-protein kinase B-raf (Homo sapiens, UniProt P15056). The data set is described as follows: Inhibition of B-Raf (unknown origin) assessed as [33P] incorporation in substrate by TopCount microplate scintillation counting analysis.
In data set [13] the target is Serine/threonine-protein kinase Chk2 (Homo sapiens, UniProt O96017). The data set is described as follows: Inhibition of CHK2 (unknown origin) assessed as [33P] incorporation in substrate by TopCount microplate scintillation counting analysis.
Another data set concerns MDA-MB-231. As to the kind of experiment: Antiproliferative activity against human MDA-MB-231 cells assessed as cell viability after 96 hrs by CellTiter96 assay. Type of data set: functional, cell-based. Conditions: MDA-MB-231, 96 h.
For data set [14], the target named is Insulin-like growth factor 1 receptor (Homo sapiens, UniProt P08069). The data set is described as follows: Inhibition of IGF-1R (unknown origin) assessed as [33P] incorporation in substrate by TopCount microplate scintillation counting analysis.
The next data set concerns HepG2. As to the kind of experiment: Growth inhibition of human HepG2 cells. It counts as functional.
The test system of data set [15] is MDA-MB-468. As to the kind of experiment: Induction of mitotic abnormalities in human MDA-MB-468 cells assessed as proportion of cells displaying chromosomal misalignment at 100 nM after 48 hrs by immunofluorescent staining based microscopy (reference value: 21.4%). Type of data set: functional.
The next data set relates to HCT-116. As to the kind of experiment: Growth inhibition of human HCT116 cells. It counts as functional.
Data set [16] deals with Serine/threonine-protein kinase mTOR (Homo sapiens, UniProt P42345). The data set is described as follows: Inhibition of mTOR (unknown origin) assessed as [33P] incorporation in substrate by TopCount microplate scintillation counting analysis.

Hepatocyte growth factor receptor, sequence (P08581 whole entry): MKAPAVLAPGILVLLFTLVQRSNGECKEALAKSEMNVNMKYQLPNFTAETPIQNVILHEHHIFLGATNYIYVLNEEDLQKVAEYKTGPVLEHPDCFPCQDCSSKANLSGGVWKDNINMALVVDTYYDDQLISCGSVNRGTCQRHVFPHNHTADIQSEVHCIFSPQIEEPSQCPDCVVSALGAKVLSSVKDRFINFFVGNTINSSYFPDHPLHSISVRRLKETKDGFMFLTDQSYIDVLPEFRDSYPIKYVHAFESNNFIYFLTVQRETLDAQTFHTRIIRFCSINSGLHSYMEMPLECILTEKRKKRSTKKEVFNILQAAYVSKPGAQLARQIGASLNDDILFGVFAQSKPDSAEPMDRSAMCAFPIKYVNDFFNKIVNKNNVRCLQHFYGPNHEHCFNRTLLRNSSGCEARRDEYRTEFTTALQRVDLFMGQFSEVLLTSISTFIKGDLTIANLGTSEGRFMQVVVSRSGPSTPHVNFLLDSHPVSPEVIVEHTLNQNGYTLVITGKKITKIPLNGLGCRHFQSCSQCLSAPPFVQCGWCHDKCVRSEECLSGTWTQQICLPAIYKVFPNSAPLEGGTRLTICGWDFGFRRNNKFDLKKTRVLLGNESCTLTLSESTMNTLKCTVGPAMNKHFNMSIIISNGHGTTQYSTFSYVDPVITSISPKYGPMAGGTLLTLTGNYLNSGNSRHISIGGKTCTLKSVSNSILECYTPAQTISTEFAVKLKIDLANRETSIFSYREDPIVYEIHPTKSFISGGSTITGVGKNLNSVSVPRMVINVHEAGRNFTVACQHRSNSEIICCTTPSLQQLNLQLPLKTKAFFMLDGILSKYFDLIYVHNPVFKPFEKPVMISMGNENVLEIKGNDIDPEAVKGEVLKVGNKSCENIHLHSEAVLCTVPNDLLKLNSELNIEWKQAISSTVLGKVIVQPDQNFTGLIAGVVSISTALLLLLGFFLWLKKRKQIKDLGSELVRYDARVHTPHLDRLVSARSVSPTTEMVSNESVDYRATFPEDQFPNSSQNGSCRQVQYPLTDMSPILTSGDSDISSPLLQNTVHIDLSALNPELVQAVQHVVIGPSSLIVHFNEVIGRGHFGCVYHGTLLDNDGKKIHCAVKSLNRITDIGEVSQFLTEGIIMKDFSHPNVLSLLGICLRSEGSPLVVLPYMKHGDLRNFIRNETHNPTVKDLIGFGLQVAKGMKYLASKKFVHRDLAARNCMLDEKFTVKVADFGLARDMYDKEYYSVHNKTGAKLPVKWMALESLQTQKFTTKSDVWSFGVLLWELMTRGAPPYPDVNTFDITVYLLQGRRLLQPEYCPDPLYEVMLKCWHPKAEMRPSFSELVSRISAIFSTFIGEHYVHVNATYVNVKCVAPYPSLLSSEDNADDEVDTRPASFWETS
Serine/threonine-protein kinase Chk2, sequence (O96017 whole entry): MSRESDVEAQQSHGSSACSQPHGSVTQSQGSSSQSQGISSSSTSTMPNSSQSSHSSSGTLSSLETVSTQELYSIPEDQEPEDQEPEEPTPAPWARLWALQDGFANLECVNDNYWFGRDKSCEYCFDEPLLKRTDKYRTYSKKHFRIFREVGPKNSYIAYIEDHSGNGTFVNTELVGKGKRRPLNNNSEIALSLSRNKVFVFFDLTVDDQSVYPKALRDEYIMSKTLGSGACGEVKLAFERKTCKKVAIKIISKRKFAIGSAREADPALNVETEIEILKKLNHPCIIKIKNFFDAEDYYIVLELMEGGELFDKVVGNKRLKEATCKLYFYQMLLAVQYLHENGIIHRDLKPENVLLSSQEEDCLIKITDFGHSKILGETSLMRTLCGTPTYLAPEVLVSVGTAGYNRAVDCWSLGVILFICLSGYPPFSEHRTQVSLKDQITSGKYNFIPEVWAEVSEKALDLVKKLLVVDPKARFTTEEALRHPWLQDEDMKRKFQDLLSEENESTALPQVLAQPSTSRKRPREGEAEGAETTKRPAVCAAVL
Serine/threonine-protein kinase B-raf (Homo sapiens, UniProt P15056), sequence (P15056 whole entry): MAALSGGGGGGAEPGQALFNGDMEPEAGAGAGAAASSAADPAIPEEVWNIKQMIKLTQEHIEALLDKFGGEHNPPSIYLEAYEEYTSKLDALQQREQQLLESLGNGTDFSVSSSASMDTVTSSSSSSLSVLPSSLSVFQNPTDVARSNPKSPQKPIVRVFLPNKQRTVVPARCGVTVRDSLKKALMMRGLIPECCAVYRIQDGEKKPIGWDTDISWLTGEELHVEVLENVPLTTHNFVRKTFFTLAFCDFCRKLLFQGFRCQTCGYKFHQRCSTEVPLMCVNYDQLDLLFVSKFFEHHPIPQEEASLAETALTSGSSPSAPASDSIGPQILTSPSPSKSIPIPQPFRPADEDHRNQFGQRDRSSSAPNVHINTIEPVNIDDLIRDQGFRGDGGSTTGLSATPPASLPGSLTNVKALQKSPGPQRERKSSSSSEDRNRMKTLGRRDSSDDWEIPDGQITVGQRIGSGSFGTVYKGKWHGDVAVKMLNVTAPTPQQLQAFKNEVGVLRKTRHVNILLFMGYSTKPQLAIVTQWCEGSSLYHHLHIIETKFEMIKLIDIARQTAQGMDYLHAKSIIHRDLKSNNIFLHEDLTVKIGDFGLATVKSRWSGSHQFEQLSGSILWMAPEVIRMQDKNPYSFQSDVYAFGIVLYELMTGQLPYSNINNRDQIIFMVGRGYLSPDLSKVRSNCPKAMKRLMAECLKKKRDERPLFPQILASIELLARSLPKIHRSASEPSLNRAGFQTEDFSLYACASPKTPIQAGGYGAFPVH
Insulin-like growth factor 1 receptor, sequence (P08069 31-736 limits assumed): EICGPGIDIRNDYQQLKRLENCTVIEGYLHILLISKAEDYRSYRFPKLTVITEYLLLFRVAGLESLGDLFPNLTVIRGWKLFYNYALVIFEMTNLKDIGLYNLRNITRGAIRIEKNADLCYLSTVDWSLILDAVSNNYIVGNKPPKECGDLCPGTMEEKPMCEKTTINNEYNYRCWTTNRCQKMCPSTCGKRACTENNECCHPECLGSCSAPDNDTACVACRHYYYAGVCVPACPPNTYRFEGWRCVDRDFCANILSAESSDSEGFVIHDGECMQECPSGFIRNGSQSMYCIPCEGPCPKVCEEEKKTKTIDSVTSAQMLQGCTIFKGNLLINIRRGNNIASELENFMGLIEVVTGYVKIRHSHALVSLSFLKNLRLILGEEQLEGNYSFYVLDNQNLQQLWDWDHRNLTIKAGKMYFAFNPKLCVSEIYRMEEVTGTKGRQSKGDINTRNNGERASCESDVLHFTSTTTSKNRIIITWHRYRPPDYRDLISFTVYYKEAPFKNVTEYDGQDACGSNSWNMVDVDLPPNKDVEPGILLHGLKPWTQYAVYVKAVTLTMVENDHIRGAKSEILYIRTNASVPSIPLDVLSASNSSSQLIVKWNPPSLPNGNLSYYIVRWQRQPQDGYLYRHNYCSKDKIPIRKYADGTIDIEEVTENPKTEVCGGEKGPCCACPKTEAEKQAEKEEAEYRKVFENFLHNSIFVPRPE
Insulin-like growth factor 1 receptor, sequence (P08069 741-1367 limits assumed): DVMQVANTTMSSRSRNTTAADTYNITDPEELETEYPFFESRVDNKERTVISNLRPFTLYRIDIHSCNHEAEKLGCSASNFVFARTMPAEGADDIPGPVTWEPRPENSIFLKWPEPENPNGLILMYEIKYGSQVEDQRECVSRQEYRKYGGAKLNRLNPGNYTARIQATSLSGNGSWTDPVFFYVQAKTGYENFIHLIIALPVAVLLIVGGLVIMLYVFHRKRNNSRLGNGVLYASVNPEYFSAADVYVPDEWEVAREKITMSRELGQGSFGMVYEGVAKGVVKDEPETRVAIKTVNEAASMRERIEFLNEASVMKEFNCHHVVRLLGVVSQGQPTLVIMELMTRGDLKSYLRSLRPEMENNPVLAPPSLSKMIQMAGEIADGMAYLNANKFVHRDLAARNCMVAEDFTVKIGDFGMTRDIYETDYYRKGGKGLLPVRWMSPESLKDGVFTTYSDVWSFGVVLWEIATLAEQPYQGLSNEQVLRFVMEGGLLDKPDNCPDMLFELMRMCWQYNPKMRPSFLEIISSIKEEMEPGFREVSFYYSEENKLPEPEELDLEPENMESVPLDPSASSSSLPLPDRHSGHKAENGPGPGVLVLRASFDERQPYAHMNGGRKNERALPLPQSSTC
Receptor-type tyrosine-protein kinase FLT3, sequence (P36888 whole entry): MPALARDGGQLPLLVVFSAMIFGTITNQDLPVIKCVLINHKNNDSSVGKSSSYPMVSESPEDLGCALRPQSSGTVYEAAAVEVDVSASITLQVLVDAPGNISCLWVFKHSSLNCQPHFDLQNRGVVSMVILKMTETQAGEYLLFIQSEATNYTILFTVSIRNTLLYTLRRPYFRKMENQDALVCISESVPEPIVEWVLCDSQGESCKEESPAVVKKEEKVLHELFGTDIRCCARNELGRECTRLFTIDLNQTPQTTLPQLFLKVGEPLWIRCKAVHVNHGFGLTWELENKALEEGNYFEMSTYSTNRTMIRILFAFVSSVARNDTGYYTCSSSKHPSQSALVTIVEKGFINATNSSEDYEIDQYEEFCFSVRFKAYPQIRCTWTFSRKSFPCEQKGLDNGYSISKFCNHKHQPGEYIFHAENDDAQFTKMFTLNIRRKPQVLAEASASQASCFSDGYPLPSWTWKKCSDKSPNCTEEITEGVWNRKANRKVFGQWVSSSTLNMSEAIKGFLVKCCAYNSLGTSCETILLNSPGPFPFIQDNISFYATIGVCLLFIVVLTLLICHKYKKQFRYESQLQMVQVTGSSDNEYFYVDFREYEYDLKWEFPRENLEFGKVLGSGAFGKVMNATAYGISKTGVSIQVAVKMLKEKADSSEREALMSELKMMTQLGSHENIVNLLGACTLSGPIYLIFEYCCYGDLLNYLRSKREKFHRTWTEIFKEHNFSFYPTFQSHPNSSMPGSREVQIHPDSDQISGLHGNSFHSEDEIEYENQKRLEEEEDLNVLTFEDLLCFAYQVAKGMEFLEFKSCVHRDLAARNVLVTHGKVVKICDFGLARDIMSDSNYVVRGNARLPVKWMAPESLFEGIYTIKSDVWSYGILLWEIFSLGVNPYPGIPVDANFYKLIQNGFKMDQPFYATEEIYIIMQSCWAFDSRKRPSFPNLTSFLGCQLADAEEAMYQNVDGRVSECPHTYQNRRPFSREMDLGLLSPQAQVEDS

In the case of `COc1ccc(Oc2cc(C)c(-c3csc(NC(=O)c4ccnc(F)c4)n3)c(C)c2)cc1`, the IC50 (in data set [1]; in data set [4]; on Aurora kinase B; in [5]; in [7]; in data set [12]) was > 10 µM in each case. Moreover, the IC50 in data set [13] was > 10 µM; in the data set with MDA-MB-231, 0.02 µM; in data set [14], > 10 µM; in [16], > 10 µM. In [2], the outcome was Active. Also, the Activity in the data set on MDA-MB-468 [3] is listed as 20%; in the data set with Mus musculus it was < 5%; with MDA-MB-468 [11] it was 46.7%; in the data set on MDA-MB-468 [15], 21.8%. Moreover, in the data set with HeLa, the inhibition result is “Active”. For the same molecule, in data set [6], the Vd amounted to 0.948 L/kg. Besides, the 50% growth inhibitory concentration (GI50) in the data set on K562 was 0.0562 µM; in data set [9] it was > 9 µM; in data set [10], 0.0683 µM; in the data set with U-937, 0.0296 µM; with HepG2, 0.191 µM; in the data set on HCT-116, 0.0341 µM. Besides, the clearance in [8] was found to be 1.22 mL/min/kg.

For orientation: IC50 means the point on the concentration scale where inhibition reaches its midpoint. In general, Vd refers to a proportionality between amount in the body and measured concentration, not a real space. The term GI50 denotes the concentration that inhibits growth by half. Low values mean greater sensitivity of the cells, high ones lower sensitivity of the cells. For orientation: clearance means the rate of elimination divided by the concentration. Read a low clearance as inefficient removal.

(Values after ChEMBL document CHEMBL3259640 (J Med Chem, 2014).)
